# Sampled rows, rich in hits. Any-hit rate of the full collection: about 3.7%.
# eIF4E 4G PPI = eIF4E–eIF4G protein interaction inhibitors, primary screen, biochemical, uHTS, TR-FRET, eIF4GI fragment. Eukaryotic translation initiation factor 4E (Mus musculus) + Eukaryotic translation …. TR-FRET eIF4E-eIF4GI(517-606) binding, 2 h. inhibition, % at 21.7 µM. 0.37% of 220,000 active. AID 782, 2007
# WT yeast gro inh = growth inhibition of WT strain, primary screen, mitochondrial fusion inhibitor project, WT and mutant strains, chemical genetic; mitochondrial fusion phenotypic screen; inhibition, % at 10 µM; 2.1% of 190,000 active; in the data active = inhibition above about 58%; tested in S. cerevisiae
# 14-3-3 Bad inh = inhibitors of 14-3-3 zeta/Bad binding, primary screen, biochemical, TR-FRET, bovine 14-3-3 zeta. 14-3-3 protein zeta/delta (Bos taurus), P63103. TR-FRET 14-3-3zeta/Dy647-pBad peptide displacement, 1 h. inhibition, % at 21.7 µM. 0.71% of 220,000 active. AID 781, 2007;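 active = inhibition above about 70%, limit read from the data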
# NCF1 inh = p47phox/p22phox peptide binding inhibitors, primary screen, biochemical, uHTS, NADPH oxidase regulatory subunit. 0.53% of 220,000 active. AID 1274, 2008. inhibition, % at 24.7 µM. Neutrophil cytosol factor 1 (Homo sapiens), P14598. fluorescence polarization, 2 h
# RBBP9 inhibitor = human RBBP9 inhibitors, primary screen, biochemical, fluorescence polarization, FP-Rh probe, HTS; Serine hydrolase RBBP9 (Homo sapiens), O75884; recombinant RBBP9; inhibition, % at 7.94 µM; 0.2% of 220,000 active; AID 1515, 2009;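 active = inhibition above the campaign mean of all tested compounds plus 3 SD, cut at about 14% in these data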
# Target sequence (O75884 whole entry, looked up): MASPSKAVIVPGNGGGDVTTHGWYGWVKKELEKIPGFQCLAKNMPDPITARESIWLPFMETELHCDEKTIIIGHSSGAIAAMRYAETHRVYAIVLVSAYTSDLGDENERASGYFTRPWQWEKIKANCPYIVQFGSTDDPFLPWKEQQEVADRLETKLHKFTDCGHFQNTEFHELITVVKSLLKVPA
#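 Test system – recombinant human RBBP9 · Input – RBBP9 2.5 µM in dispensing solution, pre-mixing · Medium – Tris buffer pH 8.0, NaCl, Pluronic · Schedule – preincubation 30 min plus labeling 45 min at 25 °C · Measured by – fluorescence polarization · Measure – % inhibition · Controls – DMSO and no-protein wells · Replicates – one well per compound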
# EBV gp42 inh = Epstein-Barr virus gp42 inhibitors, primary screen, biochemical, uHTS, fluorescence polarization | Glycoprotein 42 (Epstein-Barr virus (strain AG876)), Q1HVG2 | Fluorescence polarization binding assay, mP read-out | inhibition, % (tested at 21.74 µM) | 0.42% of 220,000 active | AID 1085, 2008; in the data active = inhibition above about 50%
# Target sequence (Q1HVG2 whole entry, looked up): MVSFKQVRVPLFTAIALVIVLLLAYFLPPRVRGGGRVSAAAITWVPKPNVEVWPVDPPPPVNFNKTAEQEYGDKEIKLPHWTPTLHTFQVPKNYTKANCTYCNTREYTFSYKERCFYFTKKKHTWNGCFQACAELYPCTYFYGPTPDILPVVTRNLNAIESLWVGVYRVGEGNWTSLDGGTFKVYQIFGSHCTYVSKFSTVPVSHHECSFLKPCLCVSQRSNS
# Hits are given with their value; . = inactive; / = no result given; + = active, no number; [ ] = dose if it differs, or a comment.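 The calls were made as follows, unless noted: active = inhibition above about 30% (limit read from the data); inactive = the rest.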
SMILES,eIF4E 4G PPI,WT yeast gro inh,14-3-3 Bad inh,NCF1 inh,RBBP9 inhibitor,EBV gp42 inh
FC(F)(F)c1cccc(NC(=S)NCC2COc3ccccc3O2)c1 (configuration not stated),.,88.7,.,.,.,.
Cn1nnc2cc(C(=O)Nc3ccc4ccccc4c3)ccc21,.,.,.,.,.,.
N/C(=N\OC(=O)Cc1ccc(-c2ccccc2)cc1)c1ccccn1,.,62,.,.,.,.
O=C1c2ccccc2C(=O)c2c1cccc2N1CCCC1,.,.,.,.,.,.
CC(C)C(c1nnnn1C1CCCCC1)N1CCc2ccccc21 (configuration not stated),.,.,.,.,.,.
CCOC(=O)c1c(C)n(-c2ccc(C)cc2)c2c(C(C(C)=O)C(=O)O)c(Br)c(O)c(O)c12 (configuration not stated),.,.,.,.,.,.
CN1CCN(NC(=O)c2cccc(C(F)(F)F)c2)CC1,.,/,.,.,.,.
OC(CC1CC12c1ccccc1-c1ncccc12)(c1ccccc1)c1ccccc1 (configuration not stated),.,74,.,.,.,.
O=C(CC(c1ccco1)S(=O)(=O)c1ccccc1)c1ccccc1 (configuration not stated),.,.,.,.,.,.
C=CCn1c(SCC(=O)Nc2cc(NC(C)=O)ccc2OC)nnc1-c1ccccn1,.,.,.,.,.,.
O=C(CN1CCN(c2ccc(C(F)(F)F)cn2)CC1)Nc1ccc2c(c1)OCO2,.,/,.,.,.,.
CCN(CC(O)Cn1c2ccccc2c2ccccc21)S(=O)(=O)c1ccc(F)cc1 (configuration not stated),.,65.4,.,.,.,.
CC1CCCc2sc3nc(NCc4ccco4)n4ncnc4c3c21 (configuration not stated),.,79,.,.,.,.
CC1=C(C(=O)OCc2ccccc2)C(/C=C/c2ccccc2)NC(=S)N1 (configuration not stated),.,68.8,.,.,.,.
CN(C)c1nc(-c2ccccc2)ncc1S(=O)(=O)c1ccccc1,.,.,.,.,.,.
O=C1c2ccccc2C(=O)N1CC#CCN1CCN(C(c2ccccc2)c2ccccc2)CC1,.,68,.,.,.,.
Cc1nc2cc(C(=O)O)ccc2n1-c1ccccc1,.,.,.,.,.,.
CCn1cc(Br)c(C(=O)Nc2ccc(C(=O)OC(C)C)cc2)n1,.,.,.,.,.,.
O=C(COc1cccc2ccccc12)Nc1nc2ccccc2[nH]1,.,67.0,.,.,.,.
Nc1c(C(=O)O)ccc2c1C(=O)c1ccccc1C2=O,.,.,.,76.8,.,.
O=C(c1cccc(Cl)c1)N1CCN(Cc2ccncc2)CC1,.,.,.,.,.,.
O=S(=O)(CCN1CCN(C(c2ccccc2)c2ccccc2)CC1)C(F)(F)F,.,.,.,.,.,.
CCN1C(=O)c2ccccc2S(=O)c2ccc(C(=O)N3CCOCC3)cc21 (configuration not stated),.,/,.,.,.,.
COC(C[C@H]1O[C@H]1[C@@H](O)[C@@H](C)OCc1ccccc1)OC,.,/,.,.,/,.
CCOC(=O)N1CCc2c(sc(NC(=O)CN(CC)CC)c2C#N)C1,.,/,.,.,.,.
SMILES,eIF4E 4G PPI,WT yeast gro inh,14-3-3 Bad inh,NCF1 inh,RBBP9 inhibitor,EBV gp42 inh
CCCC[C@@H]1C[C@H]1[C@@H](NC(=O)c1cccs1)c1ccc(Cl)cc1,.,70,.,.,.,.
CCOC(=O)C1=C(C)C/C(=N\NC(=O)c2ccccc2O)CC1,.,/,.,.,.,.
CCN1CCN(CCCNC(=O)c2ccc(/C=C3/Sc4ccccc4N(Cc4ccccc4F)C3=O)cc2)CC1,.,.,81,90,.,.
CCCCN(CC)CCCNC(=O)CC1Oc2ccccc2NC1=O (configuration not stated),.,.,.,.,.,.
CCOC(=O)C1(CCCc2ccccc2)CCN(Cc2nccn2CC)CC1,.,58.7,.,/,.,.
COc1cccc(CNC(=O)Cc2ccc(Br)cc2)c1,.,.,.,.,.,.
COc1ccc(-c2nc(NC(=O)C3=NN(c4cccc(C)c4)C(=O)CC3)sc2C)cc1,.,.,.,.,.,.
c1ccc2c(c1)CC/C2=N/Nc1nc2ccccc2[nH]1,.,76.7,.,.,.,.
CCCC/C(C)=N/NC(=O)c1cn(-c2ccccc2)nc1-c1ccccc1,.,.,.,.,.,.
CC(C)N=c1scc(-c2ccco2)n1/N=C/c1ccc(O)c(O)c1,.,.,.,.,.,.
CCOc1ccccc1N1CCN(Cc2cnc(-c3ccccc3)[nH]2)CC1,.,/,.,.,.,.
Cc1nn(-c2ccccc2)c(Cl)c1C(=O)OC(C)C(=O)NC(=O)NC1CCCCC1 (configuration not stated),.,69,.,.,.,.
N=c1c2c(n(Cc3ccccc3)c3c1CCC3)CCC2,.,71.1,.,.,.,.
Cn1c(N)c(C(=O)COC(=O)C2=NNC(=O)CC2)c(=O)n(C)c1=O,.,/,.,.,.,.
OCCN1CCN(C(c2cccs2)c2ccc3cccnc3c2O)CC1 (configuration not stated),46[fluorescence artefact?],.,.,.,.,.
Nc1nc(Cl)cc(N2CCC(c3cc(-c4ccc(Cl)cc4)n[nH]3)CC2)n1,.,.,.,.,.,.
COc1ccc(C)cc1NC(=S)NC12CN3CN(CN(C3)C1)C2,.,.,.,.,.,.
CCCc1nc(-c2cc3ccccc3[nH]c2=O)no1,.,/,96.0,.,.,.
O=C(NCCCn1ccnc1)c1ccc2c(c1)OCCO2,.,.,.,.,.,90.2
Cc1ccccc1OCC(=O)NCCC1=CCCCC1,.,.,82.5,.,.,.
COc1cc(-c2nc3ccc4ccccc4c3c3c2CCC3)ccc1O,.,79,.,.,.,.
Cc1cc(C)n2nc(C(=O)NNC(=O)c3ccc(Cl)cc3)nc2n1,.,/,.,36.1,.,.
O=C1NC(=Nc2ccc(Cl)cc2)/C(=C/c2ccco2)S1,.,.,81[fluorescence artefact?],.,.,62
c1ccc2c(c1)oc1c(Nc3ccc4c(c3)OCCO4)ncnc12,.,.,76.3[fluorescence artefact?],.,.,.
COc1cccc(N2CCN(CC(=O)C34CC5CC(CC(C5)C3)C4)CC2)c1,.,.,.,.,.,.
CCOC(=O)c1c(-c2ccc(C)o2)csc1NC(=O)CN1CCN(CC)CC1,.,.,71.0,.,.,.
COC(=O)c1sc(-c2cccs2)cc1NC(=O)/C=C/C(=O)O,.,/,.,.,.,.

# Compound activity (PubChem)
